The source of these data is article PMC7069794 (Hepatology (Baltimore, Md.), 2020).

In data set [1] the test system is Paneth cells / intestinal crypts of WT mice. Nature of the data set: acute zinc deprivation by dithizone in mice. The format is in vivo. Particulars: dithizone 75 mg/kg i.p., 6 h. Put shortly: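 Male WT mice received dithizone at 75 mg/kg i.p., and intestines were collected 6 h later. Small-intestinal crypts were isolated for imaging and bacterial killing, and ileal Defa5 and Lyz1 mRNA was measured relative to untreated mice, n=6. Data are mean±SD, compared by t-test, rank-sum or ANOVA as appropriate (P<0.05).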

The test system of data set [2] is released crypt components (mainly AMPs) of isolated mouse crypts. The data set is classed as cell-based, mice. The settings on record: 10 μmol/L carbamyl choline, then 2 μmol/L TPEN for 30 min; n=6. Put shortly: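 Crypts isolated from male WT mouse small intestine were treated with 10 μmol/L carbamyl choline to induce granule release. Released material was then exposed to 2 μmol/L TPEN for 30 min for zinc chelation, and its bactericidal activity was measured, n=6. Data are mean±SD.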

Data set [3] deals with E. coli ML35. Nature of the data set: E. coli ML35 killing of HD5 with or without zinc determined by flow cytometry. Particulars: n=6; for bactericidal activity: oxidized and reduced forms of HD5, without zinc. The format is cell-based. In general terms: A flow cytometer gives signals particle by particle.
In data set [4] the test system is Hepa1c1c7 mouse hepatoma cells. The format is cell-based. The settings on record: LPS 100 ng/mL, 6 h; n=3.
Data set [5] concerns pair-fed and alcohol-fed mice. Nature of the data set: LPS injection 4 hours before finishing chronic feeding in mice. Particulars: LPS 4 mg/kg i.p., n=6. The data set is classed as in vivo. A digest of the protocol: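 Male mice, 12 weeks old, were fed ethanol-containing Lieber-DeCarli liquid diet (alcohol-fed) or isocaloric control liquid diet (pair-fed) for 8 wk. A single LPS dose of 4 mg/kg was given i.p. 4 h before the end of feeding. Read-out was relative hepatic Lcn2 and Cxcl1 mRNA, n=6. Data are mean±SD, compared by t-test or one-way ANOVA with Newman-Keuls post hoc test (P<0.05).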

Data set [6] has as its system alcohol-fed mice. The data set is classed as in vivo.
For data set [7], the system named is pepsin. The data set is classed as in vitro ADME.
The test system of data set [8] is mice. Particulars: cited from earlier work.
The nature of data set [9]: overnight incubation of HD5red with or without zinc, nUHPLC-MS. The data set is classed as physicochemical.

In the case of `S=C(N=Nc1ccccc1)NNc1ccccc1` [Dithizone, dithizone], in data set [1], the PC degranulation entry is listed as “rapid PC degranulation”. Further, in data set [1] (n=6), the crypt bacterial killing result is listed as “impaired”. Besides, the “expression of Defa5 and Lyz1” value in [1] (ileal mRNA, n=6) is reported as “reduced”.
`c1ccc(CN(CCN(Cc2ccccn2)Cc2ccccn2)Cc2ccccn2)nc1` [TPEN, N,N,N′,N′-Tetrakis(2-pyridylmethyl)ethylenediamine]: the “bacterial killing of released crypt components after zinc chelation” value in data set [2] is reported as “impaired bacterial killing”.
Turning to `[Zn]` [Zinc, zinc], the “bacterial viability, zinc alone” value in [3] (zinc without HD5) is listed as “did not affect bacterial viability”.
For lipopolysaccharide [LPS], in data set [4], the “Lcn2 and Cxcl1 expressions in Hepa1c1c7 hepatocytes” value was “directly stimulated”. In addition, in data set [5] (alcohol-fed mice), the “hepatic Cxcl1 expression in AF mice in response to LPS” value is “did not further alter” and the “hepatic Lcn2 in AF mice in response to LPS” value is “only mildly upregulated”. In addition, in data set [5] (pair-fed mice), the “hepatic Lcn2 and Cxcl1 in PF mice in response to LPS” value is on record as “dramatically upregulated”.

B1: human α-defensin 5 (peptide, UniProt Q01523 20-94, looked up)
Defensin alpha 5: ESLQERADEATTQKQSGEDNQDLAISFAGNGLSALRTSGSQARATCYCRTGRCATRESLSGVCEISGRLYRLCCR
modifications: Defensin-5
On to B1, for which the “antibacterial function of both forms of HD5 with zinc” value in [3] (HD5 oxidized and reduced forms, with zinc vs without) is “significantly improved”. In data set [3], the bactericidal activity result is recorded as “effectively killed bacteria”. In addition, the “intestinal structural changes (slight villous blunting), H&E staining” value in [6] (AF+HD5 group vs AF group (Fig. S11)) was “improved”. Moreover, the “Verrucomicrobiaceae abundance in cecal contents” value in [6] (AF+HD5 mice, mean±SD, AF mice 2.03±0.69%, P<0.001, n=8) is 20.39±5.29%. Moreover, the “plasma ALT levels” value in data set [6] (AF+HD5 vs AF, n=8) is on record as “decreased”. The “A. muciniphila abundance, PCR analysis” value in data set [6] (cecal contents, AF+HD5 vs AF, n=4) was “significantly enriched”. In addition, in [6] (ileal mRNA, AF+HD5 vs AF), the “expression of intestinal Il22” value is “notably augmented”; the “levels of inflammatory cytokines/chemokines, including Ip10, Tnfa, and Mip2” value is “lowered”. In addition, the “expression of ileal α-defensins, including Defa4, Defa20 and Defa21” value in [6] (ileal mRNA, AF+HD5 vs AF, n=6) is “upregulated”. Moreover, the “alcohol-impaired distribution of ZO-1 and claudin-1” value in data set [6] (ileum, IF staining and Western blot, n=3) was “reversed”. In data set [6] (liver, mRNA n=6, IHC/IF n=3), the “alcohol-induced Lcn2 and Cxcl1 elevation, macrophage activation, and immune cell infiltration” value was “reduced”. Further, the “plasma ethanol levels and protein levels of CYP2E1 and ALDH2” value in data set [6] (mouse, in vivo) was “remained the same”. Also, in data set [6] (plasma endotoxin, hepatic 16S rRNAs, n=8), the “PAMP translocation, including endotoxemia and increased hepatic bacterial DNAs” value was “effectively reversed”. Further, the “intact HD5 that bypassed gastric digestion” value in [7] worked out at 75%. For the same molecule, the “intestinal injury caused by alcohol and colitis” value in data set [8] was “attenuated”. For the same molecule, in [8] (without decreasing microbial diversity), the “Akkermensia sp. in mice” value is “increased”.

B2: HD5red: reduced form of HD5 (peptide, UniProt Q01523 20-94, looked up)
Defensin alpha 5: B1 Defensin alpha 5
modifications: Defensin-5 reduced form
As to B2, the bactericidal activity result in data set [3] is “more potent”. The “redox state of HD5red after overnight incubation in the absence of zinc” value in data set [9] (no zinc) was “all became oxidized”. In [9] (with zinc), the “redox state of HD5red after overnight incubation with zinc” value is given as “a majority of HD5 remained in reduced forms”.
